From PubChem
Tb MetRS inh – blocks T. brucei methionyl-tRNA synthetase activity | purified T. brucei MetRS, ATP depletion, Kinase-Glo luminescence | hit rate 0.4% among 360,000 | inhibition, % at 11.9 µM;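 active = inhibition above a per-plate cutoff of the control wells' mean inhibition plus 3 SD, cut at about 5.5% in these data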;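 also: 0% = DMSO wells median and 100% = median of wells with control inhibitor compound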
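Material: parasite MetRS enzyme / Replication: singlicate, one well per compound / Signal: luminescence of leftover ATP / Schedule: 2 h aminoacylation at 25 °C after 15 min preincubation / Medium: HEPES-MgCl2-KCl buffer plus DTT, spermine, BSA, pyrophosphatase / Doses: 11.9 µM single point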
Lipid droplet – hepatic lipid droplet formation modulation | AML12 mouse hepatocytes, oleate lipid droplets, BODIPY imaging | inhibition, % at 6.5 µM | hit rate 0.4% among 240,000 | AID 1656;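 active = lipid droplet intensity inhibited by at least 50%, with more than 500 cells counted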
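Material – AML12 mouse liver cells · Also added – oleate loading, 100 µM · Compound dosing – 6.5 µM single-point dosing · Times – overnight treatment with compound plus oleate · Measured by – fluorescence imaging, 20x objective, two fields per well · Read-out – percent inhibition of filter-corrected integrated lipid droplet intensity per well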
HCV core dimer – blocks dimerization of HCV core protein. TR-FRET GST/Flag-core106 dimerization, 1536-well. hit rate 0.33% among 300,000. inhibition, % at 5 µM;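 active = inhibition above the mean of all tested compounds plus 3 SD, set per screening campaign, cut at about 45% in these data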
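Assay system: tagged HCV core106 pair (GST and Flag); medium: KF-containing HEPES buffer, pH 7.45, DTT, CHAPS, BSA; also added: Eu donor and XL665 acceptor anti-tag antibodies; dosing: 5 µM single dose; timing: compound-protein-antibody incubation 4 h at 22.5 °C; signal: TR-FRET 671 and 617 nm emission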
HCV NS3 hel inh – inhibitors of Hepatitis C virus NS3 helicase | inhibition, % at 10.9 µM | NS3 helicase DNA unwinding, Cy5 molecular beacon fluorescence | hit rate 0.56% among 290,000 | AID 1800;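 active = inhibition above the mean of all tested compounds plus 3 SD, set per campaign, cut at about 35% in these data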;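 also: 0% = DMSO wells and 100% = thioflavine S control wells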
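Assay system – hepatitis C virus NS3 helicase domain fragment enzyme · Buffer or medium – MOPS pH 6.5, MgCl2, DTT, Tween20, BSA · Reagent – Cy5/quencher beacon DNA duplex and ATP to start · Compound – single 10.9 µM dose · Timing – 1 h at 25 °C · Technique – Cy5 beacon fluorescence read at start and 1 h · Measure – % inhibition of unwinding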
NS3 hel confirm – HCV NS3 helicase inhibition, confirmation assay | shares compounds with HCV NS3 hel inh | NS3 helicase DNA unwinding, Cy5 molecular beacon fluorescence | inhibition, % at 10.9 µM | hit rate 31% among 1,600;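 active = inhibition above the mean of all tested compounds plus 3 SD, cutoff set per campaign, cut at about 36% in these data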
DNA FID counter – intercalator displacement, NS3 helicase counter-screen | shares compounds with HCV NS3 hel inh | DNA fluorescent intercalator displacement, fluorescence | inhibition, % at 7.9 µM | hit rate 4% among 1,600 | AID 1945; in the data active = inhibition above about 37%;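 also: 0% = vehicle and 100% = reference compound; higher means more displacement of ethidium bromide from the DNA hairpin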
* = called active by the depositor; . = no result shown. An excerpt weighted towards active compounds, which were near 1.3% of everything screened.

SMILES	Tb MetRS inh	Lipid droplet	HCV core dimer	HCV NS3 hel inh	NS3 hel confirm	DNA FID counter
COC(=O)CN1C(=O)[C@H]2[C@@H](c3ccc(C)o3)N3C(=O)CN(CCO)C(=O)[C@@]3(Cc3ccccc3)[C@H]2C1=O	-0.2	-8.4	3.1	45.5*	-7.1	2.8
O=C(O)CN1C(=O)/C(=C\c2cc(Br)ccc2OCc2ccccc2Cl)SC1=S	-1.0	-16.3	12.4	46.8*	68.9*	47.9*
O=c1[nH]c(/C=C/c2ccc([N+](=O)[O-])cc2)c([N+](=O)[O-])c(=O)[nH]1	0.5	-0.8	.	60.2*	-15.3	8.3
Cc1cnc(C(=O)Nc2c(-c3ccccc3)[nH][nH]c2=O)cn1	-1.1	.	.	.	.	.
COc1cc(/C=N\Nc2nc3ccccc3[nH]2)cc(OC)c1OC	5.2	.	-27.6	-5.1	.	.
Cc1cc(C(=O)CSc2nn3c(=O)c(C(C)(C)C)nnc3s2)c(C)n1-c1ccc(F)cc1	-0.2	.	49.1*	39.5*	2.9	-26.7
O=C1/C(=C\c2ccc(O)cc2)SC(=S)N1Cc1ccccc1	-1.0	-1.0	-6.8	-8.4	.	.
Cc1ccc(NC(=S)NCCSc2ccc(Cl)cc2)cc1	-0.3	1.0	-3.1	-12.5	.	.
Cc1cccc(OCC(=O)N/N=C/C=C/c2ccco2)c1	0.1	-3.1	28.4	42.6*	-6.9	3.6
O=C(O)c1ccc2nc(-c3ccco3)c(-c3ccco3)nc2c1	1.2	3.8	.	45.3*	66.8*	9.6
CC[C@H]1OC(=O)[C@H](C)[C@@H](O[C@H]2C[C@@](C)(OC)[C@@H](O)[C@H](C)O2)[C@H](C)[C@@H](O[C@@H]2O[C@H](C)C[C@H](N(C)C)[C@H]2O)[C@](C)(O)C[C@@H](C)C(=O)[C@H](C)[C@@H](O)[C@]1(C)O	-0.7	-3.2	2.8	47.0*	75.0*	-24.7
Cc1sc(NC(=O)C2CCCCC2C(=O)O)c(C(N)=O)c1-c1ccc(C(C)C)cc1 (stereo not drawn)	-1.5	.	14.2	39.1*	77.3*	-22.4
COc1ccc(OC)c(/C=C2\SC(=S)N(C(C(=O)O)c3ccccc3)C2=O)c1 (stereo not drawn)	-0.2	-18.9	13.1	47.4*	83.5*	15.9
COc1ccc(CCNC(=O)c2cc(S(=O)(=O)N3CCCCC3)c[nH]2)cc1OC	1.0	-25.5	-4.8	0.3	.	.
CC(C)C(N)c1csc(NC(=O)Nc2cccc(Cl)c2)n1 (stereo not drawn)	-0.1	.	.	.	.	.
CN(C)c1cccc2c(S(=O)(=O)N3CCCC3)cccc12	-0.1	5.2	-11.8	36.1*	-12.6	-14.9
O=C(Nc1nnc(-c2ccc3c(c2)CCCC3)o1)c1ccc(Cl)cc1Cl	-0.5	7.1	41.1	72.3*	71.6*	-25.0
Cc1c(Cl)cccc1NC(=O)CSc1sc2c(O)cc(=O)[nH]c2c1C#N	-0.3	21.1	8.3	37.4*	-8.8	8.0
O=C(c1ccccc1)c1ccccc1C(=O)N1CCN(C(=O)c2ccccc2)CC1	0.1	-3.6	4.1	3.3	.	.
O=C(CSc1nc2ccccc2[nH]1)Nc1ccccc1F	-1.0	5.9	-2.6	-5.4	.	.
CCOC(=O)c1sc(N2C(=O)C(O)=C(C(=O)c3ccco3)C2c2cccc(Cl)c2)nc1C (stereo not drawn)	0.1	-10.4	-19.2	2.3	.	.
COc1ccc(C(=O)O)cc1S(=O)(=O)N1CCN(Cc2ccc3c(c2)OCO3)CC1	-0.1	.	.	.	.	.
COc1ccc(Nc2nnc(SC(C(=O)Nc3cc(C)ccc3C)c3ccccc3)s2)cc1 (stereo not drawn)	-0.5	0.8	33.0	21.8	.	.
CCOc1ccc(CCNC(=O)COC(=O)c2ccncc2)cc1OCC	-0.7	.	.	.	.	.
Cc1nnc2sc(COc3ccccc3)nn2c1=O	0.0	-3.9	15.2	-3.6	.	.
SMILES	Tb MetRS inh	Lipid droplet	HCV core dimer	HCV NS3 hel inh	NS3 hel confirm	DNA FID counter
O=C(O)CN1C(=O)/C(=C/c2ccc(N3CCCCC3)o2)SC1=S	-0.9	-1.1	-15.5	61.2*	27.4	-0.4
O=C(Cn1c(=O)n(Cc2ccco2)c(=O)c2c3c(sc21)CCCC3)Nc1ccccc1	1.1	0.2	47.9*	47.2*	5.3	7.3
Fc1ccc(Nc2nc(N3CCOCC3)nc(N3CCOCC3)n2)cc1Cl	-0.5	-11.6	-8.4	-6.8	.	.
COc1ccc(N(CC(=O)Nc2cccc(C)c2)S(=O)(=O)c2ccc(C)cc2)cc1OC	-0.8	-1.0	13.9	92.4*	-6.2	-3.0
COC(=O)C1CCCN1C(=O)COc1ccc(Cl)cc1Br (stereo not drawn)	0.3	-4.2	7.9	-12.0	.	.
Cc1cccc(Nc2ccc([N+](=O)[O-])cc2C(=O)O)c1	0.0	-2.5	8.5	37.2*	65.5*	-9.3
COc1cc(/C=C2/C(=N)N3C(c4ccccc4)=CSC3=NC2=O)ccc1OCC(=O)O	-0.1	-6.1	10.5	12.7	.	.
